Test results published in ChEMBL document CHEMBL1687878, “Synthesis and biological evaluation of substituted (thieno[2,3-d]pyrimidin-4-ylthio)carboxylic acids as inhibitors of human protein kinase CK2” (Eur J Med Chem, 2011).

Experiments:
Casein kinase II = Casein kinase II (Homo sapiens, UniProt P19784+P67870+P68400); experiment: Inhibition of recombinant human CK2 activity assessed as [gamma-32P]ATP incorporation into substrate peptide after 20 mins in presence of 50 uM ATP; assay type: protein-complex assay
How it was run: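 Radiometric assay with 10 units of recombinant human CK2 in 20 mM Tris-HCl pH 7.5, 50 mM KCl, 10 mM MgCl2. It used 50 µM ATP plus γ-32P ATP (specific activity 100 µCi/µM) and serially diluted inhibitor, run 20 min at 30 °C. The reaction was stopped with 10% phosphoric acid, spotted on phosphocellulose paper, washed with 1% phosphoric acid and Cherenkov-counted. Percent inhibition was taken relative to the DMSO no-inhibitor control, and IC50 was derived from the dilution series.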

[1] = biological target: T1, Mitogen-activated protein kinase kinase kinase 5 (Homo sapiens) (UniProt Q99683); experiment: Inhibition of recombinant human Ask1 kinase assessed as residual activity at 10 uM in presence of 100 uM ATP
T1 sequence (whole entry): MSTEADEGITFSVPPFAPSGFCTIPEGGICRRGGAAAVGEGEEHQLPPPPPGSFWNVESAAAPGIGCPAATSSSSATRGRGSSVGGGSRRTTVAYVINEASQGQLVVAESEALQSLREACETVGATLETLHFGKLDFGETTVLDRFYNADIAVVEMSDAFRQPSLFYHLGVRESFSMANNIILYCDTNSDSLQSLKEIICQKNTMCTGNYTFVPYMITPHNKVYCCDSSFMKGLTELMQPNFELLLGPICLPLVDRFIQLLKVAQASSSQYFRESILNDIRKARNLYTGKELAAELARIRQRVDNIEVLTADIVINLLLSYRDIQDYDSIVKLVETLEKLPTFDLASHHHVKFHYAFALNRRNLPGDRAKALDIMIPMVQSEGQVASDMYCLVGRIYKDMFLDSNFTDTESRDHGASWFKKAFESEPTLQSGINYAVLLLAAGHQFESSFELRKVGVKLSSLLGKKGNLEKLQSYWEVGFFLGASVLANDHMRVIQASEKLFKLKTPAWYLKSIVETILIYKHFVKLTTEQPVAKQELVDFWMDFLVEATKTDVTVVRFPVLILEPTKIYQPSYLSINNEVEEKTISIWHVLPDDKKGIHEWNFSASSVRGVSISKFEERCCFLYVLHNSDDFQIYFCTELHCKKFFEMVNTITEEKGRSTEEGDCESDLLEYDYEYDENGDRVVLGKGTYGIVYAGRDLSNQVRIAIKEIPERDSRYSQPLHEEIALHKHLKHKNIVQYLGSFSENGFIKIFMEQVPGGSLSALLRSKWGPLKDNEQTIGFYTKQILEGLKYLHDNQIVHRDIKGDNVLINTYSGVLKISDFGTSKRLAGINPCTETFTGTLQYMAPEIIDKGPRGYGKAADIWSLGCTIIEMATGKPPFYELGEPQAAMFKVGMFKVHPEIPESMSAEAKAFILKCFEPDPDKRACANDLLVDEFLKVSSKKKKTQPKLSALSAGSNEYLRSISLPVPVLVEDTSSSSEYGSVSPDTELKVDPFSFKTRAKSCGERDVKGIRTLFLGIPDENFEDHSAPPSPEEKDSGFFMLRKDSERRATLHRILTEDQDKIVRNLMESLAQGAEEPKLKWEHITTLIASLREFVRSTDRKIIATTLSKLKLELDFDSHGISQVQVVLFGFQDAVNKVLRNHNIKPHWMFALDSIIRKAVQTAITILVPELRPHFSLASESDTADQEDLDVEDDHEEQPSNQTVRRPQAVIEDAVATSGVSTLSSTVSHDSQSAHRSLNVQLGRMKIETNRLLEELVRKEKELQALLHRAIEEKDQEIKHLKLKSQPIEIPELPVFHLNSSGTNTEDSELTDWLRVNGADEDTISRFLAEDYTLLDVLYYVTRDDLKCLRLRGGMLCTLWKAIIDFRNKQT
How it was run: (§1)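 Inhibitor was tested at 10 µM with a final ATP of 100 µM. Residual activity is expressed as a percentage of the control without inhibitor.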

[2] = biological target: Casein kinase II (Homo sapiens) (UniProt P67870+P68400+P19784); experiment: Inhibition of recombinant human CK2 kinase assessed as residual activity at 10 uM in presence of 100 uM ATP; assay type: protein-complex assay
How it was run: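 CK2 residual activity was measured with 10 µM inhibitor and a final ATP of 100 µM. It is expressed as a percentage of the no-inhibitor control.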

[3] = biological target: T2, Aurora kinase A (Homo sapiens) (UniProt O14965); experiment: Inhibition of recombinant human Aurora A kinase assessed as residual activity at 10 uM in presence of 100 uM ATP; how it was run: as §1
T2 sequence (whole entry): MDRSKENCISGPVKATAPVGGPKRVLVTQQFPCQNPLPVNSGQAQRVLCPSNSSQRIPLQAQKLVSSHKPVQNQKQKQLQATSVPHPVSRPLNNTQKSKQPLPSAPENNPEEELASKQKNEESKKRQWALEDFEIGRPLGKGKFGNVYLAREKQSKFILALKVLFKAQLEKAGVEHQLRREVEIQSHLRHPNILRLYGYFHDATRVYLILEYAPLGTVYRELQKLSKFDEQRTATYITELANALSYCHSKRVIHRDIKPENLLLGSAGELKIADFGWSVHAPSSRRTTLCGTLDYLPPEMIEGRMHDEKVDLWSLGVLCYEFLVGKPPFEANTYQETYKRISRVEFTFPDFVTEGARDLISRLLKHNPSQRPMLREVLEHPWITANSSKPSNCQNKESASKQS

[4] = biological target: Fibroblast growth factor receptor 1 (Homo sapiens) (UniProt P11362); experiment: Inhibition of recombinant human FGFR1 kinase assessed as residual activity at 10 uM in presence of 100 uM ATP; how it was run: as §1
[5] = biological target: Rho-associated protein kinase 1 (Homo sapiens) (UniProt Q13464); experiment: Inhibition of recombinant human Rock1 kinase assessed as residual activity at 10 uM in presence of 100 uM ATP; how it was run: as §1
[6] = biological target: Hepatocyte growth factor receptor (Homo sapiens) (UniProt P08581); experiment: Inhibition of recombinant human Met kinase assessed as residual activity at 10 uM in presence of 100 uM ATP; how it was run: as §1
[7] = biological target: Mitogen-activated protein kinase 10 (Homo sapiens) (UniProt P53779); experiment: Inhibition of recombinant human Jnk3 kinase assessed as residual activity at 10 uM in presence of 100 uM ATP; how it was run: as §1
[8] = biological target: Angiopoietin-1 receptor (Homo sapiens) (UniProt Q02763); experiment: Inhibition of recombinant human Tie2 kinase assessed as residual activity at 10 uM in presence of 100 uM ATP; how it was run: as §1
[9] = Competitive inhibition of recombinant human CK2 activity by Lineweaver-Burk plot analysis

Chain of Casein kinase II (P67870 whole entry): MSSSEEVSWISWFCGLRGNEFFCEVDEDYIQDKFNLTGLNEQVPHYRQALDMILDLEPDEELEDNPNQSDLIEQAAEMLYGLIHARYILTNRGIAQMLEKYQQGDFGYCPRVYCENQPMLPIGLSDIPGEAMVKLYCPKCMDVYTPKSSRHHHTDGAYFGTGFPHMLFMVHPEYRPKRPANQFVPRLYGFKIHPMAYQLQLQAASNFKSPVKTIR
Chain of Casein kinase II (P68400 whole entry): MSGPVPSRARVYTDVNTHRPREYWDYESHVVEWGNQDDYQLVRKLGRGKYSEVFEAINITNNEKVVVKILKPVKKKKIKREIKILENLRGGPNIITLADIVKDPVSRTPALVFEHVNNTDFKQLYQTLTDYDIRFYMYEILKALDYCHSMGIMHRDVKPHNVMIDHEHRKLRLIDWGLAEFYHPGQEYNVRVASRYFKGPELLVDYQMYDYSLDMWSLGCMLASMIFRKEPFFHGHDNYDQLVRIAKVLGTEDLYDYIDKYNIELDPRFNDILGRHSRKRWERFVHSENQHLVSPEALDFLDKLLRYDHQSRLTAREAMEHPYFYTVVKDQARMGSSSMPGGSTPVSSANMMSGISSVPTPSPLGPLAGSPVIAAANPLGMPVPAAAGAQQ
Chain of Casein kinase II (P19784 whole entry): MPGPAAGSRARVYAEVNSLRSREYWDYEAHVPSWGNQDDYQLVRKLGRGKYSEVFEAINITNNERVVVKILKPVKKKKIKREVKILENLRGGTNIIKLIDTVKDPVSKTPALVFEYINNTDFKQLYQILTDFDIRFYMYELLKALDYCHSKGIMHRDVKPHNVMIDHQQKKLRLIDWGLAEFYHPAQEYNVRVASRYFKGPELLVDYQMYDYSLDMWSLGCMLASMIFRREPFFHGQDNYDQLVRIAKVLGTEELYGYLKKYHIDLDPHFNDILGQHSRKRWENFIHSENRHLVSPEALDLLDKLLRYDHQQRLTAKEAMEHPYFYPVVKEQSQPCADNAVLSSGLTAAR
Chain of Hepatocyte growth factor receptor (Homo sapiens) (P08581 whole entry): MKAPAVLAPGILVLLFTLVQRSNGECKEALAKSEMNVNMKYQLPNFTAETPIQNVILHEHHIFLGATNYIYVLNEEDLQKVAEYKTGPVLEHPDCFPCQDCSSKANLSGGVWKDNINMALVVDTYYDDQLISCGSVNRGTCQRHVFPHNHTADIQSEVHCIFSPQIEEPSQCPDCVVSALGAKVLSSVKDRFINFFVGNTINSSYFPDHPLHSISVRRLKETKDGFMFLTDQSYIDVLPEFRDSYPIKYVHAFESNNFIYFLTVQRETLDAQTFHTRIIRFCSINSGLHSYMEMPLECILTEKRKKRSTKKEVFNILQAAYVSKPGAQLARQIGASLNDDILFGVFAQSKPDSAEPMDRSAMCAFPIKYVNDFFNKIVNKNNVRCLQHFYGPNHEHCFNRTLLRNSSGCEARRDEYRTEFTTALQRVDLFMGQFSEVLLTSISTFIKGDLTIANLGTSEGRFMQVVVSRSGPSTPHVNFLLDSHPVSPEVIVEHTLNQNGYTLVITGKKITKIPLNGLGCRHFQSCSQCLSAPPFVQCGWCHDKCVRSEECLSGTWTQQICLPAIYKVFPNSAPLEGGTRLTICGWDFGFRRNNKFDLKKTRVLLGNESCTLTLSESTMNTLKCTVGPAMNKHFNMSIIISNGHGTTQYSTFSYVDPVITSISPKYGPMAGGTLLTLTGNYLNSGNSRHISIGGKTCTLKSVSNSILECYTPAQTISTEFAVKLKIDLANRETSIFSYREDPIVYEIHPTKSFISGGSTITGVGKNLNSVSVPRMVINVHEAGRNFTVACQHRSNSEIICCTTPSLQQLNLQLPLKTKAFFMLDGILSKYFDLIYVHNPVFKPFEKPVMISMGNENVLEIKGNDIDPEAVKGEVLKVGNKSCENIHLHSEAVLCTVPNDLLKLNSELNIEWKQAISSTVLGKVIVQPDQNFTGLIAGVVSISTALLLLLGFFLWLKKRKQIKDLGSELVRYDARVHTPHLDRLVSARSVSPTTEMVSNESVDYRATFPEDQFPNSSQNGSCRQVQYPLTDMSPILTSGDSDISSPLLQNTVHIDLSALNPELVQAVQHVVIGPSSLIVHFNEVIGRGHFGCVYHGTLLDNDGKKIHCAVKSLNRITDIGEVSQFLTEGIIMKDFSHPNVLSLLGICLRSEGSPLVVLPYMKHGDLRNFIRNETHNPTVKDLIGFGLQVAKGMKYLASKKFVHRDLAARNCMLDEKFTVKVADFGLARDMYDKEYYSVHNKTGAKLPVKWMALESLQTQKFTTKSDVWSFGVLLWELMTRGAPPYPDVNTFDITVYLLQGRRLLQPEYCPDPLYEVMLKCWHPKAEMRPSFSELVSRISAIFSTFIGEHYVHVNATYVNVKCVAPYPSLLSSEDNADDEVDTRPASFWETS
Chain of Angiopoietin-1 receptor (Homo sapiens) (Q02763 whole entry): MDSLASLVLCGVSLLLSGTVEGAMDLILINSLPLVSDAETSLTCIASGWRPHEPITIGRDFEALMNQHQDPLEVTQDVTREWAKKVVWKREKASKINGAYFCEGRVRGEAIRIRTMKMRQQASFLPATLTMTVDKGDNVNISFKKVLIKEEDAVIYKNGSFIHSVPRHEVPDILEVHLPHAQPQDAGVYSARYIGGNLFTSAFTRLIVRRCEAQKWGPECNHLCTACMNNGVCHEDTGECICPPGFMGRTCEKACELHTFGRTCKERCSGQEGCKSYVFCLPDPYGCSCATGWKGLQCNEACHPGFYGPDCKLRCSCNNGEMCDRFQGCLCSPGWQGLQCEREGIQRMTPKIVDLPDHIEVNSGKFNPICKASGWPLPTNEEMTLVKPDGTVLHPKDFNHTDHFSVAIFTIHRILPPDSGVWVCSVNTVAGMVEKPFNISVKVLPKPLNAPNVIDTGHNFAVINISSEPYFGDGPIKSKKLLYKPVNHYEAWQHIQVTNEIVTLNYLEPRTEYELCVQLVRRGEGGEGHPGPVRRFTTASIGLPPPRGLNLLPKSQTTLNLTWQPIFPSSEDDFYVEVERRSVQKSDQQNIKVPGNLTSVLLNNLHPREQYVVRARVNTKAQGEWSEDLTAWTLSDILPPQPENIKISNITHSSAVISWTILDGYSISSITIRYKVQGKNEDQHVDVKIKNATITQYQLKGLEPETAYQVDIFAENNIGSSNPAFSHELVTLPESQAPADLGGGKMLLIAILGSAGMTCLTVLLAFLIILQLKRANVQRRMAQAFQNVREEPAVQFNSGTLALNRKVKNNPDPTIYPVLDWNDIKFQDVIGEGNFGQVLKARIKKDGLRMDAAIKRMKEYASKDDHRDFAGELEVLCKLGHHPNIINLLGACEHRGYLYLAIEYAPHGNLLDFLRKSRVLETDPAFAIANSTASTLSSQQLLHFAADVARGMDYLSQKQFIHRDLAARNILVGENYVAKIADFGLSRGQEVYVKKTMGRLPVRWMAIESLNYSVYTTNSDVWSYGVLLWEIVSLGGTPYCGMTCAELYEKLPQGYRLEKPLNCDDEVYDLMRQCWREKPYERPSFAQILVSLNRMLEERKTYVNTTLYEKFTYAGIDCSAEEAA
Chain of Fibroblast growth factor receptor 1 (Homo sapiens) (P11362 22-822 limits assumed): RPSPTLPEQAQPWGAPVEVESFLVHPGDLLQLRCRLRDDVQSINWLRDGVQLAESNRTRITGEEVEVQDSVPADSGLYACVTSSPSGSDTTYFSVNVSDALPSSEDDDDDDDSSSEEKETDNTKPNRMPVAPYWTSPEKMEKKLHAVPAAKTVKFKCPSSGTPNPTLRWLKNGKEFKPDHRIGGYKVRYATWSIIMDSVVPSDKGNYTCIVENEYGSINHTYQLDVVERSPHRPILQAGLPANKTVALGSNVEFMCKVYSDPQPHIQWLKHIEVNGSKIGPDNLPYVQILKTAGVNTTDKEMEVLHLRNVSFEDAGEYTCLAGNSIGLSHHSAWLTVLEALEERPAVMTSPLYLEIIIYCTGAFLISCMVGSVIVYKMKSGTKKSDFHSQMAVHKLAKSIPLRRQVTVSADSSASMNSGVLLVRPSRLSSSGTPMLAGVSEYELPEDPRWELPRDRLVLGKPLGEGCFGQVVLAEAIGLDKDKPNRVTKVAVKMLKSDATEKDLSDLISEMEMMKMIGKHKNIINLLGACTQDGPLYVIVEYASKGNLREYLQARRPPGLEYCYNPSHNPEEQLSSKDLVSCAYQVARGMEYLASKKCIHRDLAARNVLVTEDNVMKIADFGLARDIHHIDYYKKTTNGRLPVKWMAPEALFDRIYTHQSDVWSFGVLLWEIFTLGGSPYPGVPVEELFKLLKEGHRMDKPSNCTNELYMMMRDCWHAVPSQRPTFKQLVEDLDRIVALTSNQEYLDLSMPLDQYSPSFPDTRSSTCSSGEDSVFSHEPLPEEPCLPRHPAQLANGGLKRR
Chain of Mitogen-activated protein kinase 10 (Homo sapiens) (P53779 whole entry): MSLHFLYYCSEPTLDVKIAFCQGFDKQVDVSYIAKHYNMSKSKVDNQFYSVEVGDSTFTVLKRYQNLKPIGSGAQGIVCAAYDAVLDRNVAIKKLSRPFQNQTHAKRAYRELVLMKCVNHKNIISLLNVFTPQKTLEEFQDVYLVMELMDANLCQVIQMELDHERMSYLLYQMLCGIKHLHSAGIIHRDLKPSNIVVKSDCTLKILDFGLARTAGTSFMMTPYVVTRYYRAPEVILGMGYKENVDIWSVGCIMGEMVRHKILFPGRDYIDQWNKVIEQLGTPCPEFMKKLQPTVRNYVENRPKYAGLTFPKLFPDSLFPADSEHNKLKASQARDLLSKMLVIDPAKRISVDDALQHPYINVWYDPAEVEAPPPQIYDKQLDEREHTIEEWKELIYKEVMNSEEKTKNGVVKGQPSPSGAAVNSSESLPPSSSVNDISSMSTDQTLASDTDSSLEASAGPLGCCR

Compound | IC50 (Casein kinase II) | also measured
CCC(Sc1ncnc2scc(-c3ccc(C)cc3)c12)C(=O)O (stereo not given) | > 33 µM | –
O=C(O)CSc1ncnc2scc(-c3ccccc3)c12 | 30 µM | –
Cc1sc2ncnc(SC(C)C(=O)O)c2c1C (stereo not given) | > 33 µM | –
CCC(Sc1ncnc2scc(-c3ccc(Cl)cc3)c12)C(=O)O (stereo not given) | > 33 µM | –
Cc1nc(SCCC(=O)O)c2c3c(sc2n1)CCCC3 | 15.8 µM | –
O=C(O)CCSc1ncnc2scc(-c3ccc(Cl)cc3)c12 | 0.175 µM | –
Cc1sc2ncnc(SCc3cccc(C(=O)O)c3)c2c1C | 17.8 µM | –
CC(Sc1ncnc2sc3c(c12)CCCC3)C(=O)O (stereo not given) | 17 µM | –
O=C(O)CSc1ncnc2scc(-c3ccc(Cl)cc3)c12 | 32 µM | –
CC(Sc1ncnc2scc(-c3ccccc3)c12)C(=O)O (stereo not given) | 23 µM | –
Cc1sc2ncnc(SCC(=O)O)c2c1C | 17.8 µM | –
Cc1ccc(-c2csc3ncnc(SC(C)C(=O)O)c23)cc1 (stereo not given) | 31 µM | –
O=C(O)CSc1ncnc2sc(-c3ccccc3)cc12 | 1.25 µM | –
Cc1ccc(-c2csc3ncnc(SCCC(=O)O)c23)cc1C | 0.175 µM | –
Cc1nc(SCCC(=O)O)c2cc(-c3ccccc3)sc2n1 | 3.5 µM | –
O=C(O)CCCSc1ncnc2sc3c(c12)CCCC3 | > 33 µM | –
O=C(O)CCSc1ncnc2scc(-c3ccc(F)cc3)c12 | 1.2 µM | –
O=C(O)c1ccc(CSc2ncnc3sc4c(c23)CCCC4)cc1 | > 33 µM | –
Cc1cc2c(SCCC(=O)O)ncnc2s1 | 7 µM | –
CCOc1ccc(-c2csc3ncnc(SCCC(=O)O)c23)cc1 | 0.125 µM | Activity [1]: 100%; Activity [2]: 0.86%; Activity [3]: 48%; Activity [4]: 99%; Activity [5]: 115%; Activity [6]: 115%; Activity [7]: 94%; Activity [8]: 76%
CC1CCc2c(sc3ncnc(SCC(=O)O)c23)C1 (stereo not given) | 1.78 µM | –
Cc1cc2c(SCC(=O)O)ncnc2s1 | 4 µM | –
O=C(O)CSc1ncnc2scc(-c3ccc(Br)cc3)c12 | 14 µM | –
CC1CCc2c(sc3ncnc(SC(C)C(=O)O)c23)C1 (stereo not given) | 20 µM | –
CCC(Sc1ncnc2sc3c(c12)CCCC3)C(=O)O (stereo not given) | > 33 µM | –
Cc1ccc(-c2csc3ncnc(SCCC(=O)O)c23)cc1 | 0.1 µM | Activity [1]: 92%; Activity [2]: 0.72%; Ki [9]: 0.04 µM; Activity [3]: 23%; Activity [4]: 92%; Activity [5]: 126%; Activity [6]: 114%; Activity [7]: 104%; Activity [8]: 70%
Cc1sc2ncnc(SCC(=O)O)c2c1-c1ccccc1 | > 33 µM | –
Cc1sc2ncnc(SCCC(=O)O)c2c1C | 11.3 µM | –
